STAT1 blocker: STAT1 signaling inhibitors, primary screen, cell-based, HTS, luciferase reporter; inhibition, % at 5.5 µM; AID 920, 2007; 200,000 compounds, 0.35% hits; NIH 3T3 STAT1-luciferase reporter, IFN-gamma, luminescence;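 active = inhibition above a set limit, the mean inhibition across all tested compounds plus 3 SD, cut at about 34% in these data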;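 note: 0% = IFN-gamma with DMSO and 100% = IFN-gamma with 300 µM nifuroxazide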
STAT3 inh: IL-6 driven STAT3 reporter inhibitors, primary screen, U3A cells, luciferase, luminescence, MLSCN library; inhibition, % at 5.5 µM; 190,000 compounds, 0.89% hits; IL-6 STAT3-luciferase reporter; host cell line lacks STAT1;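 active = inhibition above the mean inhibition across all screened compounds plus 3 SD, cut at about 44% in these data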;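 note: 0% = DMSO only wells and 100% = 100 µM nifuroxazide control wells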
NF-kB neuron act: activators of NF-kB expression in neurons, primary screen, cell-based, HTS; 190,000 compounds, 1.6% hits; fold change at 12.5 µM; human neuronal cells, NF-kB reporter expression; stronger effect = higher value; in the data active = fold change above about 3.3
STAT3 act-1: IL-6 driven STAT3 reporter potentiators, primary screen, U3A cells, luciferase, luminescence, MLSCN library. IL-6 STAT3-luciferase reporter; 100% = signal with IL-6 EC80 alone. activation (% of control), % at 5.6 µM. 190,000 compounds, 0.91% hits. AID 871, 2007;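 active = activation above the screen-wide mean of compound activation plus 3 SD, cut at about 130% in these data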;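 note: 0% = background luminescence of wells with medium and substrate only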
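Material: STAT1-lacking human U3A cells, STAT3 luciferase reporter | Benchmarks: IL-6-only wells as 100% reference | Probe or stimulus: IL-6 (33 ng/mL) | Timing: Compound 1 h, then IL-6 6 h at 37 °C | Detection: Luminescence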
STAT1 act-1: STAT1 signaling activators, primary screen, cell-based, HTS, luciferase reporter; AID 932, 2007; NIH 3T3 STAT1-luciferase reporter, IFN-gamma, luminescence; 100% = IFN-gamma alone, no compound; activation (% of control), % at 5.5 µM; 200,000 compounds, 2.6% hits;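 active = activation above the screen-wide mean activation plus 3 SD, cut at about 130% in these data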;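 note: raw ratio to IFN-gamma control signal so 100% means no change and 0% no light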
APP 5'UTR act: activators of APP 5'UTR luciferase reporter, primary screen, SH-SY5Y cells; SH-SY5Y APP 5'UTR luciferase reporter, luminescence; zero percent = DMSO vehicle wells; activation, % at 2 µM; 190,000 compounds, 1% hits;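 active = activation above a set limit, based on mean plus 3 SD of controls, cut at about 140% in these data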
STAT3 act-2: STAT3 reporter potentiators, retest of hits, confirmation, U3A cells, luciferase, luminescence; shares compounds with STAT3 act-1; IL-6 potentiation; U3A cells lack STAT1; 100 means same as IL-6 alone; potentiation (% of control), % at 5.7 µM; 1,200 compounds, 64% hits;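 active = percent activation of the STAT3 luciferase reporter above a set limit taken from the earlier primary screen, cut at about 130% in these data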;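 note: 0% = background signal of medium plus substrate and 100% = median of IL-6 with DMSO wells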
NFkB act 2: NF-kB reporter activators in human cells, counter-screen for STAT3 activator project; AID 1309, 2008; 1,200 compounds, 11% hits; NF-kappaB reporter activation; activation (% of control), % at 5.7 µM; shares compounds with STAT3 act-1; in the data active = activation above about 120%;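 note: reporter induced by TNF-alpha stimulation; 100% = median of stimulated DMSO wells and 0% = no signal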
STAT1 act-2: STAT1 reporter activators, IFN-gamma induced, counter-screen for STAT3 activator project, cell-based, NIH 3T3, luciferase luminescence; shares compounds with STAT3 act-1; NIH 3T3 STAT1-luciferase reporter; activation (% of control), % at 5.7 µM; 1,200 compounds, 13% hits; AID 1318, 2008;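 active = activation above the solvent-only control well mean plus 3 SD, set per screening run, cut at about 120% in these data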;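 note: 100% = IFN-gamma with DMSO median signal so 100% means no change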
* hit, by the source's call. The list is not random: actives were taken first. Their share in the collection is about 5.1%.

What do the screens show for `c1cncc(-c2noc(-c3cccc4ccccc34)n2)c1`?
STAT1 blocker: -28; STAT3 inh: -106; NF-kB neuron act: 3; STAT3 act-1: 188*; STAT1 act-1: 126; APP 5'UTR act: -7; STAT3 act-2: 176*; NFkB act 2: 124*; STAT1 act-2: 148*

What do the screens show for `Cc1ccc(S(=O)(=O)c2cnc(-c3ccccc3)nc2N2CCCCC2)cc1`?
STAT1 blocker: -7; STAT3 inh: 3; NF-kB neuron act: 0.87; STAT3 act-1: 103; STAT1 act-1: 104; APP 5'UTR act: -16

What do the screens show for `CSc1nc2ccc(NC(=O)C3=NN(c4ccccc4)C(=O)CC3)cc2s1`?
STAT1 blocker: 6; STAT3 inh: -38; NF-kB neuron act: 1.4; STAT3 act-1: 138*; STAT1 act-1: 94; APP 5'UTR act: 19; STAT3 act-2: 161*; NFkB act 2: 106; STAT1 act-2: 102

How did N#Cc1c(C(F)(F)F)cc(-c2ccccc2)nc1SCCN1CCOCC1 do in these assays?
STAT1 blocker: 11; STAT3 inh: -56; NF-kB neuron act: 0.85; STAT3 act-1: 152*; STAT1 act-1: 90; APP 5'UTR act: 4; STAT3 act-2: 146*; NFkB act 2: 105; STAT1 act-2: 96

Results for c1ccc(CCc2ccccc2-c2nc(-c3cccnc3)no2)cc1 ?
STAT1 blocker: -1; STAT3 inh: 12; NF-kB neuron act: 0.85; STAT3 act-1: 92; STAT1 act-1: 97

How did Cc1ccc(OCC(=O)NC2CCCC2)c(C)c1 do in these assays?
STAT1 blocker: -21; STAT3 inh: 20; NF-kB neuron act: 1.9; STAT3 act-1: 86; STAT1 act-1: 119; APP 5'UTR act: 19

Results for O=C(c1ccccc1)N1CCN(Cc2c[nH]c3ccccc23)CC1 ?
STAT1 blocker: 1; STAT3 inh: -28; NF-kB neuron act: 0.85; STAT3 act-1: 126; STAT1 act-1: 98; APP 5'UTR act: -35

Results for CCOc1ccc(NC(=S)N2CCN(C/C=C/c3ccccc3)CC2)cc1 ?
STAT1 blocker: -6; STAT3 inh: 4; NF-kB neuron act: 0.83; STAT3 act-1: 104; STAT1 act-1: 104; APP 5'UTR act: 7

Results for COc1ccc(OC)c(-c2csc(N(CC3CCCO3)C(=O)Cc3ccccc3)n2)c1 (stereo unspecified) ?
STAT1 blocker: -10; STAT3 inh: 2; NF-kB neuron act: 1.2; STAT3 act-1: 105; STAT1 act-1: 107; APP 5'UTR act: -24

What do the screens show for `COc1ccc(CNC(=O)C/C(C)=N/NC(=O)COc2ccc(Br)cc2)cc1`?
STAT1 blocker: 7; STAT3 inh: -8; NF-kB neuron act: 1.2; STAT3 act-1: 109; STAT1 act-1: 94; APP 5'UTR act: 6

What do the screens show for `Cc1ccc(-n2nc(C)c3c2OC(N)=C(C#N)C3c2cccs2)cc1` (stereo unspecified)?
STAT1 blocker: 11; STAT3 inh: -42; NF-kB neuron act: 0.88; STAT3 act-1: 142*; STAT1 act-1: 90; APP 5'UTR act: 2; STAT3 act-2: 157*; NFkB act 2: 110; STAT1 act-2: 94

What do the screens show for `c1ccc(-c2cc3c(-n4cccc4)ncnc3o2)cc1`?
STAT1 blocker: 12; STAT3 inh: -52; NF-kB neuron act: 1.2; STAT3 act-1: 151*; STAT1 act-1: 89; APP 5'UTR act: 2; STAT3 act-2: 160*; NFkB act 2: 112; STAT1 act-2: 113

What do the screens show for `Cc1ccc(-n2[nH]c(C)c(/C=N/Nc3ccc([N+](=O)[O-])cc3[N+](=O)[O-])c2=O)cc1C`?
STAT1 blocker: 17; STAT3 inh: 14; NF-kB neuron act: 0.77; STAT3 act-1: 87; STAT1 act-1: 84; APP 5'UTR act: -26

How did S=C1NC2(CCCCCC2)N=C1c1ccccc1 do in these assays?
STAT1 blocker: -10; STAT3 inh: 2; NF-kB neuron act: 1.5; STAT3 act-1: 106; STAT1 act-1: 107; APP 5'UTR act: 19

What do the screens show for `O=C(COC(=O)/C=C/c1ccccc1[N+](=O)[O-])NC1CCS(=O)(=O)C1` (stereo unspecified)?
STAT1 blocker: 25; STAT3 inh: -38; NF-kB neuron act: 0.95; STAT3 act-1: 140*; STAT1 act-1: 77; APP 5'UTR act: 0; STAT3 act-2: 187*; NFkB act 2: 117; STAT1 act-2: 126*

How did COc1ccccc1NC(=O)COC(=O)Cc1c[nH]c2ccccc12 do in these assays?
STAT1 blocker: 20; STAT3 inh: -51; NF-kB neuron act: 1.1; STAT3 act-1: 141*; STAT1 act-1: 82; APP 5'UTR act: 13; STAT3 act-2: 142*; NFkB act 2: 109; STAT1 act-2: 96

What do the screens show for `NS(=O)(=O)c1ccc(NC(=S)NCc2ccco2)cc1`?
STAT1 blocker: 4; STAT3 inh: -38; NF-kB neuron act: 1.1; STAT3 act-1: 136*; STAT1 act-1: 94; APP 5'UTR act: 8; STAT3 act-2: 123; NFkB act 2: 98; STAT1 act-2: 98

What do the screens show for `Cc1cc(-c2ccc(F)cc2)nc2cc(C(N)=O)nn12`?
STAT1 blocker: 1; STAT3 inh: -14; NF-kB neuron act: 0.85; STAT3 act-1: 110; STAT1 act-1: 99; APP 5'UTR act: -11

What do the screens show for `CC(C)c1ccc(NC(=S)NNC(=O)c2cccnc2)cc1`?
STAT1 blocker: -18; STAT3 inh: 0; NF-kB neuron act: 1.6; STAT3 act-1: 105; STAT1 act-1: 116; APP 5'UTR act: 12

How did Cc1cc(-c2nn3c(-c4ccccc4)nnc3s2)c2ccccc2n1 do in these assays?
STAT1 blocker: 31; STAT3 inh: -66; NF-kB neuron act: 0.43; STAT3 act-1: 156*; STAT1 act-1: 73; APP 5'UTR act: -3; STAT3 act-2: 139*; NFkB act 2: 99; STAT1 act-2: 81

What do the screens show for `Cc1cccc(OCC(O)CN2CC3(C)CC2CC(C)(C)C3)c1` (stereo unspecified)?
STAT1 blocker: 6; STAT3 inh: -11; NF-kB neuron act: 0.92; STAT3 act-1: 106; STAT1 act-1: 96; APP 5'UTR act: -49

Screening data as filed in PubChem.
